Laboratory results: ChEMBL document CHEMBL1153602, “Photochemical electrocyclisation of 3-vinylindoles to pyrido[2,3-a]-, pyrido[4,3-a]- and thieno[2,3-a]-carbazoles: design, synthesis, DNA binding and antitumor cell cytotoxicity” (2009)
Active and inactive are the calls of the source. The rule behind the calls is not given here.

Key:
[1] = system: HT-29; experiment: Cell cycle arrest in human HT-29 cells assessed as accumulation at G2/M phase after 24 hrs using PI staining by flow cytometry; assay type: functional, cell-based
Procedure, shortened: (§1)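 HT-29 cells, 3×10^5 per sample in exponential growth, were exposed to graded drug concentrations for 24 h. Cells were then trypsinised, fixed in 70% ethanol and stained 30 min in the dark with propidium iodide (50 µg/ml) plus RNase (100 µg/ml). DNA content was measured by flow cytometry, quantifying cell-cycle phases and the sub-G1 fraction.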

[2] = system: HT-29; experiment: Growth inhibition of human HT-29 cells by MTS assay; assay type: functional
Procedure, shortened: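 HT-29 cells, 3×10^3 per well, were seeded 24 h before treatment with compound at 1 nM–100 µM, run as 3 series of duplicate or triplicate points. After 72 h at 37 °C, MTS tetrazolium was added for 2 h and absorbance read at 492 nm. GC50 is the concentration halving cell number versus untreated control wells.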

[3] = system: Calf thymus DNA; experiment: Binding affinity to calf thymus DNA assessed as change in melting temperature at a compound to DNA molar ratio of 0.1 by UV-vis spectroscopy; assay type: nucleic-acid assay; conditions: Bos taurus
Procedure, shortened: (§2)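 UV absorbance of DNA at 260 nm recorded every minute from 20 to 100 °C, ramping 1 °C/min in a thermostated quartz cell. Tm is taken as the midpoint of the hyperchromic transition. ΔTm = Tm(DNA+drug) − Tm(DNA alone). Calf-thymus DNA or poly(dAdT)2 was used at DNA/drug ratios from 0.1 to 1.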

[4] = system: Calf thymus DNA; experiment: Binding affinity to calf thymus DNA assessed as change in melting temperature at a compound to DNA molar ratio of 0.25 by UV-vis spectroscopy; assay type: nucleic-acid assay; conditions: Bos taurus; procedure, shortened: as §2
[5] = system: Calf thymus DNA; experiment: Binding affinity to calf thymus DNA assessed as change in melting temperature at a compound to DNA molar ratio of 0.5 by UV-vis spectroscopy; assay type: nucleic-acid assay; conditions: Bos taurus; procedure, shortened: as §2
[6] = system: Calf thymus DNA; experiment: Binding affinity to calf thymus DNA assessed as change in melting temperature at a compound to DNA molar ratio of 1 by UV-vis spectroscopy; assay type: nucleic-acid assay; conditions: Bos taurus; procedure, shortened: as §2
[7] = system: Nucleic Acid; experiment: Binding affinity to poly(dA).poly(dT) duplex DNA assessed as change in thermal melting temperature at compound to DNA ratio of 0.1 by UV-vis spectroscopy; assay type: nucleic-acid assay
[8] = system: Nucleic Acid; experiment: Binding affinity to poly(dA).poly(dT) duplex DNA assessed as change in thermal melting temperature at compound to DNA ratio of 0.25 by UV-vis spectroscopy; assay type: nucleic-acid assay
[9] = system: Nucleic Acid; experiment: Binding affinity to poly(dA).poly(dT) duplex DNA assessed as change in thermal melting temperature at compound to DNA ratio of 0.5 by UV-vis spectroscopy; assay type: nucleic-acid assay
[10] = system: Nucleic Acid; experiment: Binding affinity to poly(dA).poly(dT) duplex DNA assessed as change in thermal melting temperature at compound to DNA ratio of 1 by UV-vis spectroscopy; assay type: nucleic-acid assay
[11] = system: Calf thymus DNA; experiment: Binding affinity to calf thymus DNA assessed as positive dichroic signal at phosphate/drug ratio of 1.2 by circular dichroism spectra; assay type: nucleic-acid assay; conditions: Bos taurus
Procedure, shortened: (§3)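 Circular dichroism of drug at […] in 1 ml of 1 mM sodium cacodylate, pH 7.0, with or without CT-DNA at 10–200 µM. Phosphate/compound ratio ran from 0.4 to 8. The induced CD signal in the ligand absorption region was recorded.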

[12] = system: Nucleic Acid; experiment: Binding affinity to pBS 117bp DNA by DnaseI footprinting assay; assay type: nucleic-acid assay
Procedure, shortened: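 Ligand and fragment were pre-incubated 15 min at 37 °C, then digested with DNase I at 0.001 unit/ml in 20 mM NaCl, 2 mM MgCl2, 2 mM MnCl2, pH 7.3. Products were resolved on a denaturing 8% polyacrylamide/8 M urea gel, with a G-track marker.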

[13] = system: HT-29; experiment: Cell cycle arrest in human HT-29 cells assessed as accumulation at S phase at 10 uM after 24 hrs using PI staining by flow cytometry; assay type: functional; procedure, shortened: as §1
[14] = system: HT-29; experiment: Cell cycle arrest in human HT-29 cells assessed as accumulation at G2/M phase at 25 uM after 24 hrs using PI staining by flow cytometry; assay type: functional, cell-based; procedure, shortened: as §1
[15] = system: UO-31; experiment: Growth inhibition of human UO31 cells after 48 hrs by sulforhodamine B protein assay; assay type: functional; conditions: UO-31, 48 h
Procedure, shortened: (§4)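 NCI 60-cell-line screen. Dose–response used at least five concentrations in 10-fold dilutions with 48 h continuous drug exposure. Growth was estimated by sulforhodamine B protein staining. GI50 is the molar concentration giving 50% growth inhibition versus control.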

[16] = system: HT-29; experiment: Growth inhibition of human HT-29 cells after 48 hrs by sulforhodamine B protein assay; assay type: functional; conditions: HT-29, 48 h; procedure, shortened: as §4
[17] = system: SK-MEL-5; experiment: Growth inhibition of human SK-MEL-5 cells after 48 hrs by sulforhodamine B protein assay; assay type: functional; conditions: SK-MEL-5, 48 h; procedure, shortened: as §4
[18] = system: SW-620; experiment: Growth inhibition of human SW620 cells after 48 hrs by sulforhodamine B protein assay; assay type: functional; conditions: SW-620, 48 h; procedure, shortened: as §4
[19] = biological target: T1, DNA topoisomerase 1 (Homo sapiens) (UniProt P11387); experiment: Inhibition of human topoisomerase 1-mediated DNA relaxation assessed as lack of nicking form by agarose gel electrophoresis
T1 sequence (whole entry): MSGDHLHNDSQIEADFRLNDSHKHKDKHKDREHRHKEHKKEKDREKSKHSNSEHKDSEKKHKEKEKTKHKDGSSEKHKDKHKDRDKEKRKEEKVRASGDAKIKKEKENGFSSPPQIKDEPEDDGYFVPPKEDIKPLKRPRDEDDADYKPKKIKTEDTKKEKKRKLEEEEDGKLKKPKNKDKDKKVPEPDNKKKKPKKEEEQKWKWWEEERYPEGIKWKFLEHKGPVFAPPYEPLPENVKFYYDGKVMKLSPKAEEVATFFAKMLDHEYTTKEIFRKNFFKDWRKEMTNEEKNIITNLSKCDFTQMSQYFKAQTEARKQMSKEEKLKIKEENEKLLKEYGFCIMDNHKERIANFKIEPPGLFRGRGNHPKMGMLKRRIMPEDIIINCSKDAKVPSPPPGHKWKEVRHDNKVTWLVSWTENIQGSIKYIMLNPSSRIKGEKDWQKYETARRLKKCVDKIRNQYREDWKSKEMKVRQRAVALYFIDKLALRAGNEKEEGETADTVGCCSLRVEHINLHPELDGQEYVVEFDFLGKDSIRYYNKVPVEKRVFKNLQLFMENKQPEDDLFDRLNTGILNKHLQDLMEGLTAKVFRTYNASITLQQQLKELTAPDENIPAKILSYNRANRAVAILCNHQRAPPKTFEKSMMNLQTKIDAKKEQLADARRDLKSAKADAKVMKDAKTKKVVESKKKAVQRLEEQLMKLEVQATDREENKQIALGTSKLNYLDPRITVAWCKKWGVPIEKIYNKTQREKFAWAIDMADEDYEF
Procedure, shortened: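 Supercoiled pUC19 (130 ng) was pre-incubated with compound at graded concentrations, or 20 or 50 µM in the cleavage assay. Human topoisomerase I (4 units) was then added for 45 min at 37 °C in 50 mM Tris pH 7.8, 50 mM KCl, 10 mM MgCl2, 1 mM DTT, 1 mM EDTA, 1 mM ATP. Camptothecin (20 µM) served as control. Samples ran on 1% agarose for 2 h at 120 V in TBE, with ethidium bromide either post-stained (relaxation) or included in the gel (cleavage).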

[20] = biological target: DNA topoisomerase 2-alpha (Homo sapiens) (UniProt P11388); experiment: Inhibition of human topoisomerase 2-mediated DNA relaxation assessed as double stranded break form by agarose gel electrophoresis
Procedure, shortened: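 Supercoiled pUC19 (130 ng) with compound at 20 or 50 µM, or etoposide as control, was incubated with human topoisomerase II (4 units) for 45 min at 37 °C in cleavage buffer. The reaction was stopped with 0.25% SDS plus proteinase K for 30 min at 50 °C. DNA forms were separated on 1% agarose containing ethidium bromide in TBE.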

[21] = system: HT-29; experiment: Cell cycle arrest in human HT-29 cells at 25 uM after 24 hrs using PI staining by flow cytometry
[22] = system: Calf thymus DNA; experiment: Binding affinity to calf thymus DNA assessed as quenching constant up 80 uM by fluorescence spectroscopy; assay type: nucleic-acid assay; conditions: Bos taurus
Procedure, shortened: (§5)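 Drug at a fixed 20 µM in 1 ml BPE buffer in a 10 mm quartz cuvette, titrated with CT-DNA at 10–200 µM base pairs. Excitation was set at each compound's own wavelength (276–319 nm). Constants came from Stern–Volmer plots of F0/F against CT-DNA concentration, with the slope taken as Ksv.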

[23] = system: HT-29; experiment: Cell cycle arrest in human HT-29 cells assessed as accumulation at S phase after 24 hrs using PI staining by flow cytometry; assay type: functional, cell-based; procedure, shortened: as §1
[24] = system: Calf thymus DNA; experiment: Binding affinity to calf thymus DNA assessed as quenching constant by fluorescence spectroscopy; assay type: nucleic-acid assay; conditions: Bos taurus; procedure, shortened: as §5
[25] = system: Calf thymus DNA; experiment: Binding affinity to calf thymus DNA assessed as negative dichroic signal at phosphate/drug ratio by circular dichroism spectra; assay type: nucleic-acid assay; conditions: Bos taurus; procedure, shortened: as §3
[26] = system: Calf thymus DNA; experiment: Binding affinity to calf thymus DNA assessed as positive dichroic signal at phosphate/drug ratio by circular dichroism spectra; assay type: nucleic-acid assay; conditions: Bos taurus; procedure, shortened: as §3
[27] = system: Calf thymus DNA; experiment: Binding affinity to calf thymus DNA assessed as positive dichroic signal at phosphate/drug ratio of 4.8 by circular dichroism spectra; assay type: nucleic-acid assay; conditions: Bos taurus; procedure, shortened: as §3

Sequence of DNA topoisomerase 2-alpha (Homo sapiens) (P11388 whole entry): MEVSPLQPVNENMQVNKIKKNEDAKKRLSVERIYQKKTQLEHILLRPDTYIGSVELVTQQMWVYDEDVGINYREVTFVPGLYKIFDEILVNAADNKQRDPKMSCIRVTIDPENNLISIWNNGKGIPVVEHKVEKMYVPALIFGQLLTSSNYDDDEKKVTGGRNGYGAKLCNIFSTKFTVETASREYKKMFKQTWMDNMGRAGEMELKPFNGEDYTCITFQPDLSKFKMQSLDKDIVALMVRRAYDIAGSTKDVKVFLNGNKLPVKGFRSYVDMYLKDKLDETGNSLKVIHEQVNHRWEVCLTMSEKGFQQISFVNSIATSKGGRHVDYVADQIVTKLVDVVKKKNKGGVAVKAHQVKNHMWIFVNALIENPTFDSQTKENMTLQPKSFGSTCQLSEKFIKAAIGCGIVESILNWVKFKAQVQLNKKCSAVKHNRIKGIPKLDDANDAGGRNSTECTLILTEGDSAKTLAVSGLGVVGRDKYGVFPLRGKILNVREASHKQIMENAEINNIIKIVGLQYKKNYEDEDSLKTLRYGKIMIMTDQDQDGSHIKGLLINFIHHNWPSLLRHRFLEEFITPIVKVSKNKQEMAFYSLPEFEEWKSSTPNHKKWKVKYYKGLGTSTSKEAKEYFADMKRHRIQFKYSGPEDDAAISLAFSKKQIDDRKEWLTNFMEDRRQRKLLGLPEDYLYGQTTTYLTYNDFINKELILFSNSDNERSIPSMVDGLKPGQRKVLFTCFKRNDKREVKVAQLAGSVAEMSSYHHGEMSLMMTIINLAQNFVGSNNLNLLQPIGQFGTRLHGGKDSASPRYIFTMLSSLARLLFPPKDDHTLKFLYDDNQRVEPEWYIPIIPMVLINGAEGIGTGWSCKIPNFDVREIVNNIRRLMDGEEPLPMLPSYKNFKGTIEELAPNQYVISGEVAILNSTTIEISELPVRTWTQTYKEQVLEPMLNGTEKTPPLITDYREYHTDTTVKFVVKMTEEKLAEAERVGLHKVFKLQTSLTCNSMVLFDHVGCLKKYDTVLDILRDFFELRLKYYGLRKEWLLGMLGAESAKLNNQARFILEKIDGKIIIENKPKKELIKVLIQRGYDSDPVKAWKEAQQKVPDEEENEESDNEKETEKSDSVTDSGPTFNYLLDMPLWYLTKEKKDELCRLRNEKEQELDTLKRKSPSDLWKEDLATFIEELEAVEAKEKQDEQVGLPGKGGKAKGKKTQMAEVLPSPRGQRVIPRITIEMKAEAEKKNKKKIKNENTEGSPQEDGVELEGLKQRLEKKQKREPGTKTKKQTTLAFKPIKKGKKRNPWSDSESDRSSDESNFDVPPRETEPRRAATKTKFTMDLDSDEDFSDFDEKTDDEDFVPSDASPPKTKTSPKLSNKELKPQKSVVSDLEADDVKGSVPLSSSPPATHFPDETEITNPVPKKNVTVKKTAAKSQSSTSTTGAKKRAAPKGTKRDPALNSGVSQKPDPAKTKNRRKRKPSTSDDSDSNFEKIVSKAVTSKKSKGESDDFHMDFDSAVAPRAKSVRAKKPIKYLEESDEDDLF

Row | SMILES | Activity [1] | GI50 [2] [µM] | ΔTm [3] [°C] | ΔTm [4] [°C] | ΔTm [5] [°C] | ΔTm [6] [°C] | ΔTm [7] [°C] | ΔTm [8] [°C] | ΔTm [9] [°C] | ΔTm [10] [°C] | Activity [12] | further results
1 | CN(C)CCNC(=O)c1cc2c3cccc(Cl)c3[nH]c2c2ncccc12 | Active | 14 | 1.1 | 1.5 | 5.1 | 7.9 | 2.8 | 6.2 | 13.6 | 8.8 | Active | Activity [11]: Active
2 | CN(C)CCNC(=O)c1cc2c3cc(Cl)ccc3[nH]c2c2ncccc12 | – | 3.2 | 1.5 | 7.4 | 7.3 | 11.7 | 6.1 | 14.7 | 18.9 | 24.9 | Active | Activity [13]: 37%; Activity [14]: Active; GI50 ([15]; read-out: GI50): 1.1 µM; GI50 ([15]; read-out: pGI50 (converted)): 1.1 µM; GI50 ([16]; read-out: GI50): 2.33 µM; GI50 ([16]; read-out: pGI50 (converted)): 2.34 µM; GI50 ([17]; read-out: GI50): 1.34 µM; GI50 ([17]; read-out: pGI50 (converted)): 1.35 µM; GI50 ([18]; read-out: GI50): 1.47 µM; GI50 ([18]; read-out: pGI50 (converted)): 1.48 µM; Activity [19]: Active; Activity [20]: Active; Activity [21]: Active
3 | CN(C)CCCNC(=O)c1cc2c3ccccc3[nH]c2c2sccc12 | – | 10.8 | 0 | 1.5 | 4.4 | 5.8 | 5.9 | 11.9 | 16.4 | 20.9 | Active | KSV [22]: 2.65 ×10⁴ /M
4 | CN(C)CCNC(=O)c1cc2c3cc(Cl)ccc3[nH]c2c2ccncc12 | – | 1.08 | 5.3 | 7.9 | 11.2 | 15.1 | 11.6 | 18.9 | 24.7 | 29.6 | Active | Activity [23]: Active; KSV [24]: 6.72 ×10³ /M; Activity [25]: Active; Activity [26]: Active
5 | CN(C)CCCNC(=O)c1cc2c3cccc(Cl)c3[nH]c2c2ncccc12 | Active | 4.49 | 2.6 | 5 | 10.4 | 13.8 | 9.7 | 17.6 | 23.6 | 29.8 | Active | Activity [27]: Active
